Data: ChEMBL document CHEMBL3351463, “Methyl effect in azumamides provides insight into histone deacetylase inhibition by macrocycles” (J Med Chem, 2014)
The source made the active and inactive calls. No cut-off for these calls is given here.

Assays:
Histone deacetylase 3 = Histone deacetylase 3 (Homo sapiens, UniProt O15379); test: Inhibition of human recombinant HDAC3 using [Ac-Leu-Gly-Lys(Ac)-AMC substrate incubated for 15 to 30 mins
[1] = target: T1, Protein deacetylase HDAC6 (Homo sapiens, UniProt Q9UBN7); test: Inhibition of human recombinant HDAC6 using [Ac-Leu-Gly-Lys(Ac)-AMC substrate incubated for 15 to 30 mins
T1 sequence (Q9UBN7 whole entry): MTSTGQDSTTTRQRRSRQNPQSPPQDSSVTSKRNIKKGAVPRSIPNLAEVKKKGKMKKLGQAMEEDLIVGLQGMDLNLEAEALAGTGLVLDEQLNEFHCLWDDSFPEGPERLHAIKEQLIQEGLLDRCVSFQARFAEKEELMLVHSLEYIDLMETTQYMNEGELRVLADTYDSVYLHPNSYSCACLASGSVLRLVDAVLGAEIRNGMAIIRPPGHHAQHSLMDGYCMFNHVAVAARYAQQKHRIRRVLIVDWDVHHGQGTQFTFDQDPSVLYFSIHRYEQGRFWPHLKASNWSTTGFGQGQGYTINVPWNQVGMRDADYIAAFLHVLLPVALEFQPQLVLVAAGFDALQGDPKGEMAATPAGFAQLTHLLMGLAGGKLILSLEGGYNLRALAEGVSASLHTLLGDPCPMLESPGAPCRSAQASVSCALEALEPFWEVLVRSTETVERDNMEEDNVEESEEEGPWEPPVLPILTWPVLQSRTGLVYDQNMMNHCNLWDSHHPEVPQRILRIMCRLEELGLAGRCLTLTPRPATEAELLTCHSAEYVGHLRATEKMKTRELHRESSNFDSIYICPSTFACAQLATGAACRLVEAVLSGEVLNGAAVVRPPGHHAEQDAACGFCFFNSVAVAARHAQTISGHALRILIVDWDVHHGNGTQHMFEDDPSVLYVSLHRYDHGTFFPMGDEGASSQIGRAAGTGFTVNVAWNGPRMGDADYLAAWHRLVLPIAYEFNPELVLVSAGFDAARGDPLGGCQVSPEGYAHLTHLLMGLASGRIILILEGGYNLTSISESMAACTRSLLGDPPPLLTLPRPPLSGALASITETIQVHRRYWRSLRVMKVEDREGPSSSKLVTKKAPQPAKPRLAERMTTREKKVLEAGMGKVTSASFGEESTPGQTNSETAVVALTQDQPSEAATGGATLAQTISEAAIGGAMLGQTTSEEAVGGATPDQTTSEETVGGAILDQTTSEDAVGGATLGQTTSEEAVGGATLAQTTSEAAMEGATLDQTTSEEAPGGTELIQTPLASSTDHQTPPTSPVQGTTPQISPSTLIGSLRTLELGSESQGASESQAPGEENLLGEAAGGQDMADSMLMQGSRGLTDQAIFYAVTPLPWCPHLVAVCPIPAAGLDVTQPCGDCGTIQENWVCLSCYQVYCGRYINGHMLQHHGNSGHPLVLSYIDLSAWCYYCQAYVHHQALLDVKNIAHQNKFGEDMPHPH

Histone deacetylase 1 = Histone deacetylase 1 (Homo sapiens, UniProt Q13547); test: Inhibition of human recombinant HDAC1 using [Ac-Leu-Gly-Lys(Ac)-AMC substrate incubated for 15 to 30 mins
Histone deacetylase 1, sequence (Q13547 whole entry): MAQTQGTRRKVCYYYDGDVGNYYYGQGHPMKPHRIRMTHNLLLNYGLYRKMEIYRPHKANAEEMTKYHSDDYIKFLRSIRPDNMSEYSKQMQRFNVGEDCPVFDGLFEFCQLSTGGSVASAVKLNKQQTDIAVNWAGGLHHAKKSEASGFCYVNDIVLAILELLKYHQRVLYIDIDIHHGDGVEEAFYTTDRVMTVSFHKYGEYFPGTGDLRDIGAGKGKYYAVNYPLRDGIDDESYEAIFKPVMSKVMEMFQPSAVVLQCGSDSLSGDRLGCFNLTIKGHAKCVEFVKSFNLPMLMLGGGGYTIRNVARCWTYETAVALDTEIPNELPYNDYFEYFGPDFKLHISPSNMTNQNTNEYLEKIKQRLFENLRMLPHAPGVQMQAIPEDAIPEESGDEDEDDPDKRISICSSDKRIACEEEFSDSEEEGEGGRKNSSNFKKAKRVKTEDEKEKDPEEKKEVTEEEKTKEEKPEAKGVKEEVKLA

Histone deacetylase 2 = Histone deacetylase 2 (Homo sapiens, UniProt Q92769); test: Inhibition of human recombinant HDAC2 using [Ac-Leu-Gly-Lys(Ac)-AMC substrate incubated for 15 to 30 mins
Histone deacetylase 2, sequence (Q92769 whole entry): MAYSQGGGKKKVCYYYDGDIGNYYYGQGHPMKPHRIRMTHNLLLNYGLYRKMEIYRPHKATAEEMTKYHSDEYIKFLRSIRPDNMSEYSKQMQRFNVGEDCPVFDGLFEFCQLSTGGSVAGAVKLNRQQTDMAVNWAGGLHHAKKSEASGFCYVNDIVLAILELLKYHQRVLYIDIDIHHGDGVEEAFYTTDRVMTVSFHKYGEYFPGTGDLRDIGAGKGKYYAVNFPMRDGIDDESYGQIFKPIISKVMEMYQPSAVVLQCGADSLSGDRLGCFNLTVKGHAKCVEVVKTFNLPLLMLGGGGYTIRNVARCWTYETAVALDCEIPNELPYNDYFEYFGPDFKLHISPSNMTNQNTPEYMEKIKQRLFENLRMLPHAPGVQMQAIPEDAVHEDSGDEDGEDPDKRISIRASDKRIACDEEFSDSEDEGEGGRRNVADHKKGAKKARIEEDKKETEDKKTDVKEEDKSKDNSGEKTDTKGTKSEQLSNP

Histone deacetylase 8 = target: T2, Histone deacetylase 8 (Homo sapiens, UniProt Q9BY41); test: Inhibition of human recombinant HDAC8 using [Ac-Leu-Gly-Lys(Ac)-AMC substrate incubated for 15 to 30 mins
T2 sequence (Q9BY41 whole entry): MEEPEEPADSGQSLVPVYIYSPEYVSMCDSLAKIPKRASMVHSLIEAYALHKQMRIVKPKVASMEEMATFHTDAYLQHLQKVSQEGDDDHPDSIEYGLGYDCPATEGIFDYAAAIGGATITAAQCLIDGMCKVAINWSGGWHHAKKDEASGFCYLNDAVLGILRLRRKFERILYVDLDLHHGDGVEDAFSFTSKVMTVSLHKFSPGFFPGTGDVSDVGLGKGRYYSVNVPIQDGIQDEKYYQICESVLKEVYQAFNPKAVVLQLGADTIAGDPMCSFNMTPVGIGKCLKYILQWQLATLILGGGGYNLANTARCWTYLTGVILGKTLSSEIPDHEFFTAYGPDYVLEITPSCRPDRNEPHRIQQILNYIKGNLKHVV

Histone deacetylase 11 = target: T3, Histone deacetylase 11 (Homo sapiens, UniProt Q96DB2); test: Inhibition of human recombinant HDAC11 using [Ac-Leu-Gly-Lys(Ac)-AMC substrate incubated for 15 to 30 mins
T3 sequence (Q96DB2 whole entry): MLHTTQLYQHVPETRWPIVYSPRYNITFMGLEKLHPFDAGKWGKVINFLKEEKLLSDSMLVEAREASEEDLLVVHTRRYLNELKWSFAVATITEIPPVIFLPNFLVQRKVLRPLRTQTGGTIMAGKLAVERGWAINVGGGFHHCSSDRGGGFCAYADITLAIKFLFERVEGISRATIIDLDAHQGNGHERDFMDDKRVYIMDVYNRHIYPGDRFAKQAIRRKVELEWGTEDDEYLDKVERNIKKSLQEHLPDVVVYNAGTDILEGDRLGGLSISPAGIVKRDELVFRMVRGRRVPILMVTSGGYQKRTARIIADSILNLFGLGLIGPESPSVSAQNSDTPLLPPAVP

[2] = target: T4, Polyamine deacetylase HDAC10 (Homo sapiens, UniProt Q969S8); test: Inhibition of human recombinant HDAC10 using Ac-Arg-His-Lys(Ac)-Lys(Ac)-AMC substrate incubated for 15 to 30 mins
T4 sequence (Q969S8 whole entry): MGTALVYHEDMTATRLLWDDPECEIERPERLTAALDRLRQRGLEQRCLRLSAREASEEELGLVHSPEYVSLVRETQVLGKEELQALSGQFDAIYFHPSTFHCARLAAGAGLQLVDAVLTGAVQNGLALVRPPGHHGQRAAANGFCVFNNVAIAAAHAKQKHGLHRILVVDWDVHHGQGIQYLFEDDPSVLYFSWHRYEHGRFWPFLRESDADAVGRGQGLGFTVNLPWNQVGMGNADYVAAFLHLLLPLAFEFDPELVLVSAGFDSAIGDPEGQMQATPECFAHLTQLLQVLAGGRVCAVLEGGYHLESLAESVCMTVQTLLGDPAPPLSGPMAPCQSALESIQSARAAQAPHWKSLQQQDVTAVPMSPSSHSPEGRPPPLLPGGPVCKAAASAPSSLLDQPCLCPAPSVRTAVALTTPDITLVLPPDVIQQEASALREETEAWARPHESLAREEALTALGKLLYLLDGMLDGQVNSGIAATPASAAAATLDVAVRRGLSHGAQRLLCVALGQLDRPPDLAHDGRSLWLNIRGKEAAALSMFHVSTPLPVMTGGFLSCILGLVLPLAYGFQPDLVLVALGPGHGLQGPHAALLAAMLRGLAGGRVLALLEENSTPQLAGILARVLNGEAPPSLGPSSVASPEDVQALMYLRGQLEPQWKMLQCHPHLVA

EB-3 = test: Cytotoxic activity against human EB3 cells assessed as growth inhibition up to 25 uM after 3 days by MTT assay; format: functional, cell-based
Outline: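 EB-3 (EBV-infected human Burkitt's lymphoma) cells seeded at 2 × 10^4 per well in RPMI-1640 with 10% FCS and 1% penicillin/streptomycin, cultured overnight at 37 °C, 5% CO2, then given compound or DMSO vehicle. 2-fold dilution series from DMSO stocks; 3 days exposure. MTT added for 4 h, formazan dissolved in acidic 2-propanol, A570 minus 630 nm. Three experiments in duplicate.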

[3] = target: T5, Histone deacetylase 8 (Homo sapiens) (UniProt Q9BY41); test: Inhibition of human recombinant HDAC8 at 20 uM using [Ac-Leu-Gly-Lys(Ac)-AMC substrate incubated for 15 to 30 mins
T5 sequence (whole entry): T2 sequence (Q9BY41 whole entry)
Outline: (§1)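 Recombinant human enzyme (HDAC6 2.4 ng/μL; HDAC8 0.2 ng/μL final) in pH 8.0 Tris buffer with BSA. Ac-Leu-Gly-Lys(Ac)-AMC substrate at 20 μM for HDAC6 and 200 μM for HDAC8. Incubated 30 min at 37 °C, then trypsin development 15–30 min at room temperature. Fluorescence read at ex 360/em 460 nm.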

[4] = target: T6, Protein deacetylase HDAC6 (Homo sapiens) (UniProt Q9UBN7); test: Inhibition of human recombinant HDAC6 at 20 uM using [Ac-Leu-Gly-Lys(Ac)-AMC substrate incubated for 15 to 30 mins; outline: as §1
T6 sequence (whole entry): T1 sequence (Q9UBN7 whole entry)

[5] = Cytotoxic activity against human EB3 cells after 3 days by MTT assay; format: functional; conditions: EB-3, 72 h
Outline: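 EBV-infected human Burkitt's lymphoma EB-3 cells seeded at 2 × 10^4 cells/well in RPMI-1640 with 10% FCS and 1% penicillin/streptomycin, cultured overnight at 37 °C, 5% CO2. Compounds added as 2-fold dilution series from DMSO stocks, top final concentration 50 or 100 μM; DMSO vehicle control. After 3 days, MTT added for 4 h. Formazan dissolved in acidic 2-propanol, A570 read minus A630. Three experiments in duplicate.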

Histone deacetylase 3, sequence (O15379 whole entry): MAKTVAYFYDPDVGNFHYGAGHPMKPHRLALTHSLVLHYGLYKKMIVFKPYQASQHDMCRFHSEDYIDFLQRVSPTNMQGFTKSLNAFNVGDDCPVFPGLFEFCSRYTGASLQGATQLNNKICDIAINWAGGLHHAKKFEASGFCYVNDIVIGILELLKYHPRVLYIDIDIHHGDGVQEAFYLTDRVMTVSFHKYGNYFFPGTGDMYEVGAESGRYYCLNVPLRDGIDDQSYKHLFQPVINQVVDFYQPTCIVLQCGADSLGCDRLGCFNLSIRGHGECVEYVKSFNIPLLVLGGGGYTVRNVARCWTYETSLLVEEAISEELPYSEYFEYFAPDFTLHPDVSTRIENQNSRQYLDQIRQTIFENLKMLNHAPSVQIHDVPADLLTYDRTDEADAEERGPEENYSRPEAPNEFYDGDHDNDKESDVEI

Row | Compound | Ki (Histone deacetylase 3) [nM] | Ki ([1]; read-out: Ki) [nM] | Ki (Histone deacetylase 1) [nM] | Ki (Histone deacetylase 2) [nM] | Ki (Histone deacetylase 8; read-out: Ki) [nM] | Ki (Histone deacetylase 11) [nM] | Ki [2] [nM] | growth inhibition (GI) (EB-3) | inhibition [3] [%] | Ki (Histone deacetylase 8) | Ki [1] | inhibition [4] [%] | GI50 [5] [nM]
1 | CC(C)[C@H]1NC(=O)C[C@@H](/C=C/CCCC(=O)O)NC(=O)[C@@H](Cc2c[nH]c3ccccc23)NC(=O)[C@@H](C)NC1=O | 600 | 3700 | 500 | 400 | 3000 | 1100 | 600 |  |  |  |  |  | 
2 | CC(C)[C@H]1NC(=O)C[C@@H](CCCCCC(=O)O)NC(=O)[C@@H](Cc2ccc(O)cc2)NC(=O)[C@@H](C)NC1=O | 200 | 3000 | 1000 | 300 |  | 1000 | 300 | inactive | < 50 | Not Active |  |  | 
3 | CC(C)[C@H]1NC(=O)C[C@@H](C/C=C\CCC(=O)O)NC(=O)[C@@H](Cc2ccccc2)NC(=O)[C@@H](C)NC1=O | 800 |  | 600 | 900 |  | 1500 | 700 | inactive | < 50 | Not Active | Not Active | < 50 | 
4 | CC(C)[C@H]1NC(=O)C[C@@H](CCCCCC(=O)O)NC(=O)[C@@H](Cc2ccccc2)NC(=O)[C@@H](C)NC1=O | 700 |  | 900 | 800 |  | 2000 | 1000 |  | < 50 | Not Active | Not Active | < 50 | 
5 | CC(C)[C@H]1NC(=O)[C@@H](C)[C@@H](C/C=C\CCC(N)=O)NC(=O)[C@@H](Cc2ccc(O)cc2)NC(=O)[C@@H](C)NC1=O |  |  |  |  |  |  |  | inactive |  |  |  |  | 
6 | CC(C)[C@H]1NC(=O)C[C@@H](C/C=C\CCC(=O)O)NC(=O)[C@@H](Cc2ccc(O)cc2)NC(=O)[C@@H](C)NC1=O | 300 | 6000 | 300 | 300 |  | 800 | 300 | inactive |  | Not Active |  |  | 
7 | CC(C)[C@H]1NC(=O)C[C@@H](/C=C/CCCC(=O)O)NC(=O)[C@@H](Cc2ccccc2)NC(=O)[C@@H](C)NC1=O | 1400 |  | 1200 | 1700 | 6000 | 3200 | 1600 |  |  |  | Not Active | < 50 | 
8 | CC(C)[C@H]1NC(=O)C[C@@H](CCCCCC(=O)O)NC(=O)[C@@H](Cc2c[nH]c3ccccc23)NC(=O)[C@@H](C)NC1=O | 500 | 1900 | 900 | 300 | 4300 | 300 | 170 |  |  |  |  |  | 
9 | CC(C)[C@H]1NC(=O)C[C@@H](/C=C/CCCC(=O)O)NC(=O)[C@@H](Cc2ccc(O)cc2)NC(=O)[C@@H](C)NC1=O | 500 | 2200 | 700 | 600 |  | 1300 | 700 | inactive | < 50 | Not Active |  |  | 
10 | CCC(=O)CCCCC[C@@H]1NC(=O)[C@H]2CCCCN2C(=O)[C@H]([C@@H](C)CC)NC(=O)[C@H](Cc2cn(OC)c3ccccc23)NC1=O [APICIDIN] |  |  |  |  |  |  |  |  |  |  |  |  | 800
11 | CC(C)[C@H]1NC(=O)[C@@H](C)[C@@H](C/C=C\CCC(=O)O)NC(=O)[C@@H](Cc2ccc(O)cc2)NC(=O)[C@@H](C)NC1=O |  |  |  |  |  |  |  | inactive |  |  |  |  | 
12 | CC(C)[C@H]1NC(=O)C[C@@H](C/C=C\CCC(=O)O)NC(=O)[C@@H](Cc2c[nH]c3ccccc23)NC(=O)[C@@H](C)NC1=O | 500 |  | 200 | 300 | 4500 | 900 | 230 | inactive |  |  | Not Active |  | 
13 | CC(C)[C@H]1NC(=O)[C@@H](C)[C@@H](C/C=C\CCC(=O)O)NC(=O)[C@@H](Cc2ccccc2)NC(=O)[C@@H](C)NC1=O |  |  |  |  |  |  |  | inactive |  |  |  |  | 
